Data taken from ChEMBL document CHEMBL1126044, “Affinity of human growth hormone-releasing factor (1-29)NH2 analogues for GRF binding sites in rat adenopituitary” (J Med Chem, 1992).

Tests used:
Rattus norvegicus = species on record: Rattus norvegicus; assay: Residual concentration after 60 min incubation with pituitary homogenates, in the binding assay conditions, by quantitative HPLC method; type: functional
How it was run: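 Peptide at 10 µM incubated with rat pituitary homogenate (150 µg protein/100 µL) in binding-assay conditions at 23 °C for 0 and 60 min. Reaction stopped with cold 50 mM phosphate pH 0.8 and centrifugation. Controls without homogenate accounted for adsorption. Remaining peptide measured by C18 HPLC (0.01% TFA/acetonitrile gradient, UV 214 nm) and peak-area integration.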

[1] = biological target: T1, Growth hormone-releasing hormone receptor (Rattus norvegicus) (UniProt Q02644); assay: Relative affinity compared to hGRF(1-29)NH2; type: functional
T1 sequence (whole entry): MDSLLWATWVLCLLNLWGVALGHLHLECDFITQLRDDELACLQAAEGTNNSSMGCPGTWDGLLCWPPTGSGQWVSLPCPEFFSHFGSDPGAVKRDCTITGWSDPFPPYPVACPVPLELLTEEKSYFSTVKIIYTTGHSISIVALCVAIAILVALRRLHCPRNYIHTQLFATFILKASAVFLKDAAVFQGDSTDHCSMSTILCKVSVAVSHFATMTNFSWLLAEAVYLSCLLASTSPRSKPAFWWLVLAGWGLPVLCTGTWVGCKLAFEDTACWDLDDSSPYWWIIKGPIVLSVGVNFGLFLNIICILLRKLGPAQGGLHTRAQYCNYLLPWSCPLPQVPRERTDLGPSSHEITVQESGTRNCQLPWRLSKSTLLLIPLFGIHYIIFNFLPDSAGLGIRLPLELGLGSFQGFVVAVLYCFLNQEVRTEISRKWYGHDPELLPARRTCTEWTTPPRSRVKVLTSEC
How it was run: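 Radioligand competition in rat anterior pituitary homogenate using [125I-Tyr10]hGRF(1-44)NH2 at 35–50 pM and peptides at 0–1000 nM, 60 min at 23 °C. Relative affinity is the binding IC50 expressed as a percentage relative to hGRF(1-29)NH2.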

[2] = biological target: T2, Growth hormone-releasing hormone receptor (Rattus norvegicus, UniProt Q02644); assay: Compound was tested to Inhibit [125I]-Growth hormone-releasing factor in rat adenopituitary homogenates
T2 sequence (Q02644 whole entry): T1 sequence (whole entry)
How it was run: (§1)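 Anterior pituitaries from 2-month-old male Sprague-Dawley rats homogenized in ice-cold 50 mM Tris-HCl pH 7.4 with 5 mM MgCl2, 5 mM EDTA. Homogenate (70–75 µg protein) incubated with 35–50 pM [125I-Tyr10]hGRF(1-44)NH2 and peptide at 0–1000 nM in Tris-HCl buffer pH 7.4 with 5 mM EDTA, 5 mM MgCl2, 0.42% BSA, 60 min at 23 °C. Nonspecific binding defined with 2.4 µM rGRF(1-29)NH2. Bound fraction separated by centrifugation and gamma-counted. IC50 fitted with LIGAND. Mean ± SEM of three experiments, each in duplicate or triplicate.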

[3] = biological target: T2, Growth hormone-releasing hormone receptor; assay: Compound was tested to Inhibit [125I]GRF in rat adenopituitary homogenates; how it was run: as §1

Compound	Residual peptide remaining after 60 min (Rattus norvegicus) [%]	Activity [1] [%]	IC50 [2] [nM]	IC50 [3] [nM]
H-YADAIFTNSYRKGQLSARKLLQDIMSR-NH2				> 1000
CC[C@H](C)[C@H](NC(=O)[C@H](C)NC(=O)[C@H](CC(=O)O)NC(=O)[C@H](C)NC(=O)[C@H](Cc1ccc(O)cc1)NC(C)=O)C(=O)N[C@@H](Cc1ccccc1)C(=O)N[C@H](C(=O)N[C@@H](CC(N)=O)C(=O)N[C@@H](CO)C(=O)N[C@@H](Cc1ccc(O)cc1)C(=O)N[C@@H](CCCN=C(N)N)C(=O)N[C@@H](CCCCN)C(=O)N[C@H](C(=O)N[C@@H](CC(C)C)C(=O)NCC(=O)N[C@@H](CCC(N)=O)C(=O)N[C@@H](CC(C)C)C(=O)N[C@@H](CO)C(=O)N[C@@H](C)C(=O)N[C@@H](CCCN=C(N)N)C(=O)N[C@@H](CCCCN)C(=O)N[C@@H](CC(C)C)C(=O)N[C@@H](CC(C)C)C(=O)N[C@@H](CCC(N)=O)C(=O)N[C@@H](CC(=O)O)C(=O)N[C@H](C(=O)N[C@@H](CCSC)C(=O)N[C@@H](CO)C(=O)N[C@@H](CCCN=C(N)N)C(N)=O)[C@@H](C)CC)C(C)C)[C@@H](C)O	85	32		
H-YADAIFTNSYRKVLQLSARKLLQDIMSR-NH2	88		1000	
CC[C@H](C)[C@H](NC(=O)[C@H](C)NC(=O)[C@H](CC(=O)O)NC(=O)[C@H](C)NC(=O)[C@H](Cc1ccc(O)cc1)NC(=O)CCCCCCCN)C(=O)N[C@@H](Cc1ccccc1)C(=O)N[C@H](C(=O)N[C@@H](CC(N)=O)C(=O)N[C@@H](CO)C(=O)N[C@@H](Cc1ccc(O)cc1)C(=O)N[C@@H](CCCN=C(N)N)C(=O)N[C@@H](CCCCN)C(=O)N[C@H](C(=O)N[C@@H](CC(C)C)C(=O)NCC(=O)N[C@@H](CCC(N)=O)C(=O)N[C@@H](CC(C)C)C(=O)N[C@@H](CO)C(=O)N[C@@H](C)C(=O)N[C@@H](CCCN=C(N)N)C(=O)N[C@@H](CCCCN)C(=O)N[C@@H](CC(C)C)C(=O)N[C@@H](CC(C)C)C(=O)N[C@@H](CCC(N)=O)C(=O)N[C@@H](CC(=O)O)C(=O)N[C@H](C(=O)N[C@@H](CCSC)C(=O)N[C@@H](CO)C(=O)N[C@@H](CCCN=C(N)N)C(N)=O)[C@@H](C)CC)C(C)C)[C@@H](C)O	100	26	21.6	
H-YADAIFTNSYRKVLGQLSARKLLQDIR-NH2	94	4.6		
H-YADAIFTNSYRKQLSARKLLQDIMSR-NH2				> 1000
H-YADAIFTNSYRKVLGQLSARKLLDIMSR-NH2	85	12		
H-YADAIFTNSYRKVLGQLSARKLLQDMSR-NH2		30	20.3	
H-YADAIFTNSYRKVLGQLSARKLLQDIMR-NH2	100	78		

Now from value to compound:

Residual peptide remaining after 60 min (Rattus norvegicus) [%]	Activity [1] [%]	IC50 [2] [nM]	IC50 [3] [nM]	Compound
92	0.7	836		H-YADAIFTNSYRVLGQLSARKLLQDIMSR-NH2
81	100			CC[C@H](C)[C@H](NC(=O)[C@H](C)NC(=O)[C@H](CC(=O)O)NC(=O)[C@H](C)NC(=O)[C@@H](N)Cc1ccc(O)cc1)C(=O)N[C@@H](Cc1ccccc1)C(=O)N[C@H](C(=O)N[C@@H](CC(N)=O)C(=O)N[C@@H](CO)C(=O)N[C@@H](Cc1ccc(O)cc1)C(=O)N[C@@H](CCCN=C(N)N)C(=O)N[C@@H](CCCCN)C(=O)N[C@H](C(=O)N[C@@H](CC(C)C)C(=O)NCC(=O)N[C@@H](CCC(N)=O)C(=O)N[C@@H](CC(C)C)C(=O)N[C@@H](CO)C(=O)N[C@@H](C)C(=O)N[C@@H](CCCN=C(N)N)C(=O)N[C@@H](CCCCN)C(=O)N[C@@H](CC(C)C)C(=O)N[C@@H](CC(C)C)C(=O)N[C@@H](CCC(N)=O)C(=O)N[C@@H](CC(=O)O)C(=O)N[C@H](C(=O)N[C@@H](CCSC)C(=O)N[C@@H](CO)C(=O)N[C@@H](CCCN=C(N)N)C(N)=O)[C@@H](C)CC)C(C)C)[C@@H](C)O
	28	20.2		H-YADAIFTNSYRKVLGQLSARKLLQDIMS-NH2
	57	9.8		H-HADAIFTSSYRRILGQLYARKLLHEIMNR-NH2
	0.6		1000	H-YADAIFTNSYRKVLGQLSLLQDIMSR-NH2
100	5.9			H-YADAIFTSYRKVLGQLSARKLLQDIMSR-NH2
89		> 1000		H-YADAIFTNSYRKLGQLSARKLLQDIMSR-NH2
93	1.8	311		H-DAIFTNSYRKVLAQLSARKLLQDIMSR-NH2
100	13			H-ADAIFTSSYRRILGQLYARKLLHEIMNR-NH2
			> 1000	H-YADAIFTNSYRKVLGLSARKLLQDIMSR-NH2
			> 1000	H-YADAIFTNSYRKVLGLLQDIMSR-NH2
	85			CC[C@H](C)[C@H](NC(=O)[C@H](C)NC(=O)[C@H](CC(=O)O)NC(=O)[C@H](C)NC(=O)[C@H](Cc1ccc(O)cc1)NC(=O)CCCCCN)C(=O)N[C@@H](Cc1ccccc1)C(=O)N[C@H](C(=O)N[C@@H](CC(N)=O)C(=O)N[C@@H](CO)C(=O)N[C@@H](Cc1ccc(O)cc1)C(=O)N[C@@H](CCCN=C(N)N)C(=O)N[C@@H](CCCCN)C(=O)N[C@H](C(=O)N[C@@H](CC(C)C)C(=O)NCC(=O)N[C@@H](CCC(N)=O)C(=O)N[C@@H](CC(C)C)C(=O)N[C@@H](CO)C(=O)N[C@@H](C)C(=O)N[C@@H](CCCN=C(N)N)C(=O)N[C@@H](CCCCN)C(=O)N[C@@H](CC(C)C)C(=O)N[C@@H](CC(C)C)C(=O)N[C@@H](CCC(N)=O)C(=O)N[C@@H](CC(=O)O)C(=O)N[C@H](C(=O)N[C@@H](CCSC)C(=O)N[C@@H](CO)C(=O)N[C@@H](CCCN=C(N)N)C(N)=O)[C@@H](C)CC)C(C)C)[C@@H](C)O
